From ChEMBL document CHEMBL3232745, “Design, synthesis and evaluation of novel diaryl pyrrolopyrimidine and pyrrolothiazine derivatives as inhibitors of tumor necrosis factor stimulated gene-14 (TSG-14) production” (2014)

Test system: Rattus norvegicus
Test: Antiinflammatory activity in albino rat assessed as inhibition of LPS-induced TSG-14 production at 30 mg/kg, po administered 30 mins before LPS challenge measured after 4 to 6 hrs by ELISA relative to control
Format: functional
Outline: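 Male albino rats (~200 g), three per group, dosed orally with compound suspended in 0.5% carboxymethylcellulose. LPS (Escherichia coli B055/B5, 0.1 mg/kg ip) was given 30 min after dosing. Sera were collected 4-6 h after LPS and assayed in duplicate by sandwich ELISA for rat PTX3/TSG-14 (detection limit <0.02 ng/mL). Percent inhibition was taken against an untreated LPS control, as mean ± S.E.M. (n = 3).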

| Compound | inhibition in vivo at 30 mg/kg [%] |
| --- | --- |
| N=c1sc(=S)[nH]c2c1cc(-c1ccccc1)n2-c1ccccc1 | 0 |
| N=c1sc(=S)[nH]c2c1cc(-c1ccc(Cl)cc1)n2-c1ccccc1 | 2 |
| Cc1ccc(-c2cc3c(=N)sc(=S)[nH]c3n2-c2ccccc2)cc1 | 0 |
| N=c1sc(=S)[nH]c2c1cc(-c1ccc(Br)cc1)n2-c1ccccc1 | 44 |
| CCSc1nc2c(cc(-c3ccccc3)n2-c2ccccc2)c(=N)s1 | 0 |
| CCSc1nc2c(cc(-c3ccc(Cl)cc3)n2-c2ccccc2)c(=N)s1 | 1 |
| CCSc1nc2c(cc(-c3ccc(C)cc3)n2-c2ccccc2)c(=N)s1 | 0 |
| CCSc1nc2c(cc(-c3ccc(Br)cc3)n2-c2ccccc2)c(=N)s1 | 1 |
| CCC(C)Sc1nc2c(cc(-c3ccccc3)n2-c2ccccc2)c(=N)s1 (stereo not given) | 50 |
| CCC(C)Sc1nc2c(cc(-c3ccc(Cl)cc3)n2-c2ccccc2)c(=N)s1 (stereo not given) | 2 |
| CCC(C)Sc1nc2c(cc(-c3ccc(C)cc3)n2-c2ccccc2)c(=N)s1 (stereo not given) | 2 |
| CCC(C)Sc1nc2c(cc(-c3ccc(Br)cc3)n2-c2ccccc2)c(=N)s1 (stereo not given) | 70 |
| CCn1c(=S)[nH]c2c(cc(-c3ccccc3)n2-c2ccccc2)c1=N | 65 |
| CCn1c(=S)[nH]c2c(cc(-c3ccc(Cl)cc3)n2-c2ccccc2)c1=N | 61 |
| CCn1c(=S)[nH]c2c(cc(-c3ccc(C)cc3)n2-c2ccccc2)c1=N | 60 |
| CCn1c(=S)[nH]c2c(cc(-c3ccc(Br)cc3)n2-c2ccccc2)c1=N | 80 |
| N=c1c2cc(-c3ccccc3)n(-c3ccccc3)c2[nH]c(=S)n1N | 23 |
| N=c1c2cc(-c3ccc(Cl)cc3)n(-c3ccccc3)c2[nH]c(=S)n1N | 0 |
| Cc1ccc(-c2cc3c(=N)n(N)c(=S)[nH]c3n2-c2ccccc2)cc1 | 0 |
| N=c1c2cc(-c3ccc(Br)cc3)n(-c3ccccc3)c2[nH]c(=S)n1N | 33 |
